This is an account of results in ChEMBL document CHEMBL1149585, “Toward the development of chemoprevention agents. Part 1: Design, synthesis, and anti-inflammatory activities of a new class of 2,5-disubstituted-dioxacycloalkanes” (Bioorg Med Chem, 2007).

Data set [1] relates to Mus musculus. The data set can be described thus: Antiinflammatory activity against xylene-induced ear edema in Kunming mouse assessed as edema weight at 20 mg/kg, po after 2 hrs relative to control. In kind it is functional. The essentials:
(§1)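 Male Kunming mice (groups of 12; n = 11 per table footnote) were dosed orally as a suspension in 0.5% CMC, with CMC vehicle and positive control groups. After 30 min, 0.03 ml xylene went on both surfaces of the right ear, with the left ear as control. Mice were killed 2 h later. 7 mm ear punches were weighed, and edema was taken as right minus left weight. Groups were compared by one-way ANOVA, p < 0.05.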

Data set [2] relates to Mus musculus. Briefly: Toxicity in mouse assessed as tail bleeding time at 200 mg/kg, po after 30 mins. In kind it is organism-based. On the set-up: dose 200 mg/kg, route oral. The conditions noted are these: in vivo, 0.5 h. The essentials:
(§2)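 Male mice (18–22 g) were dosed orally, and bleeding time was recorded before dosing and at each post-dose time. Each mouse was held in a tube with its tail protruding, and a 2 mm tail cut was made. Blood was wiped away with tissue every 30 s until bleeding ceased, and the time was recorded. The comparison group received NS.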

Data set [3] deals with Mus musculus. The data set can be described thus: Toxicity in mouse assessed as tail bleeding time at 200 mg/kg, po after 90 mins. In kind it is organism-based. On the set-up: dose 200 mg/kg, route oral. The conditions noted are these: in vivo, 1.5 h. Put shortly: as §2
The test system of data set [4] is Mus musculus. Briefly: Toxicity in mouse assessed as tail bleeding time at 200 mg/kg, po after 60 mins. In kind it is organism-based. Also noted: dose 200 mg/kg, route oral. The conditions noted are these: in vivo, 1 h. Put shortly:
as §2

Data set [5] relates to Mus musculus. Briefly: Toxicity in mouse assessed as tail bleeding time at 200 mg/kg, po after 45 mins. In kind it is organism-based. On the set-up: dose 200 mg/kg, route oral. To be noted: in vivo, 0.75 h. The essentials: as §2
Data set [6] relates to Mus musculus. Briefly: Inhibition of xylene-induced ear edema in Kunming mouse at 20 mg/kg, po after 2 hrs relative to control. In kind it is functional. The essentials:
as §1

Data set [7] has as its system Mus musculus. Briefly: Inhibition of xylene-induced ear edema in Kunming mouse at 30 mg/kg, po after 2 hrs relative to control. In kind it is functional. The essentials:
as §1

Data set [8] deals with Mus musculus. Briefly: Antiinflammatory activity against xylene-induced ear edema in Kunming mouse assessed as edema weight at 30 mg/kg, po after 2 hrs relative to control. In kind it is functional. The essentials: as §1

As to `CC(O)C(CO)NC(=O)Cc1ccccc1` (single isomer, unassigned), the Activity in data set [1] was determined as 3.35 mg.
Still for that read-out and setting: the figure for `O=Cc1cccc([N+](=O)[O-])c1` [3-NITROBENZALDEHYDE] is 3.5 mg; for `O=C(N[C@H](CO)CCO)c1ccccc1` it is 4.01 mg.
Turning to `O=Cc1ccc(Cl)cc1`, in data set [1], the Activity was determined as 3.8 mg.
With `O=C(N[C@H](CO)CCCO)c1ccccc1`, the Activity in data set [1] was found to be 3.38 mg.
On to `O=C(NC(CO)CO)c1ccccc1`, for which, in data set [1], the Activity is recorded as 3.25 mg.
Turning to `Cc1ccc([C@@H]2OC[C@@H](NC(=O)Cc3ccccc3)[C@@H](C)O2)cc1`, the Activity came to 117.9 s in data set [2], 118.5 s in data set [3], 119 s in data set [4] and 118.6 s in data set [5]. In data set [6], this molecule came in with an inhibition in vivo at 20 mg/kg of 42.3%.
As for `O=Cc1ccc([N+](=O)[O-])cc1`, the Activity in data set [1] is reported as 3.39 mg.
In data set [7], `CC(=O)Oc1ccccc1C(=O)O` [ASPIRIN] showed an inhibition in vivo at 30 mg/kg of 40.7%. For the same molecule, the Activity in data set [8] is listed as 1.85 mg.
Turning to `C[C@@H]1O[C@H](c2ccccc2)OC[C@H]1NC(=O)Cc1ccccc1`, the Activity in data set [2] is 118.5 s; in data set [3] it was 117.9 s; in data set [4], 118.6 s; in data set [5], 119 s. This molecule also yielded an inhibition in vivo at 20 mg/kg in data set [6] of 41.3%.
On to `O=C(Cc1ccccc1)N[C@H]1CO[C@@H](c2cccc([N+](=O)[O-])c2)OC1`, for which the Activity came out at 117.7 s in data set [2], 118.6 s in data set [3], 119.2 s in data set [4] and 118.5 s in data set [5]. In addition, 20 mg/kg produced 41.3% inhibition in vivo in data set [6].
On to `C[C@@H]1O[C@H](c2ccc([N+](=O)[O-])cc2)OC[C@H]1NC(=O)c1ccccc1`, for which the Activity in data set [2] worked out at 117.8 s; in data set [3], 119 s; in data set [4], 118.8 s; in data set [5], 118.1 s. This molecule also gave an inhibition in vivo at 20 mg/kg in data set [6] of 55.4%.
Regarding `C[C@@H]1O[C@@H](c2ccc(Cl)cc2)OC[C@H]1NC(=O)c1ccccc1`, the Activity in data set [2] is recorded as 118.3 s; in data set [3], 118.7 s; in data set [4], 118.5 s; in data set [5], 118.9 s. This molecule also showed an inhibition in vivo at 20 mg/kg in data set [6] of 56.4%.
Turning to `O=Cc1ccccc1` [BENZALDEHYDE], in data set [1], the Activity stood at 3.45 mg.
For `C[C@@H]1O[C@@H](c2cccc([N+](=O)[O-])c2)OC[C@H]1NC(=O)c1ccccc1`, the Activity in data set [2] is 118.9 s; in data set [3], 118.3 s; in data set [4], 117.4 s; in data set [5] it was 119.2 s. For the same molecule, the inhibition in vivo at 20 mg/kg in data set [6] stood at 42%.
For the molecule `Cc1ccc(C=O)cc1`, in data set [1], the Activity came out at 3.72 mg.
For the molecule `C[C@@H]1O[C@H](c2ccccc2)OC[C@H]1NC(=O)c1ccccc1`, the Activity came to 118.7 s in data set [2], 118.9 s in data set [3], 118.6 s in data set [4] and 118.9 s in data set [5]. The molecule further showed an inhibition in vivo at 20 mg/kg in data set [6] of 43.9%.
As to `O=C(Cc1ccccc1)N[C@H]1CO[C@@H](c2ccc([N+](=O)[O-])cc2)OC1`, the Activity is listed as 120.7 s in data set [2], 117.7 s in data set [3], 117.6 s in data set [4] and 120.2 s in data set [5]. The molecule further displayed an inhibition in vivo at 20 mg/kg in data set [6] of 43.3%.
Consider `Cc1ccc([C@H]2OC[C@@H](NC(=O)Cc3ccccc3)[C@H](C)O2)cc1`, for which the Activity came to 117.9 s in data set [2], 118.5 s in data set [3], 119 s in data set [4] and 118.6 s in data set [5]. This molecule came in with an inhibition in vivo at 20 mg/kg in data set [6] of 41%.
For the molecule `O=C(Cc1ccccc1)N[C@H]1CO[C@H](c2cccc([N+](=O)[O-])c2)OC1`, the Activity in data set [2] came to 117.7 s; in data set [3], 118.6 s; in data set [4] it was 119.2 s; in data set [5], 118.5 s. Besides, the inhibition in vivo at 20 mg/kg in data set [6] worked out at 42.6%.
For `C[C@H]1O[C@@H](c2ccc(Cl)cc2)OC[C@H]1NC(=O)Cc1ccccc1`, the Activity in data set [2] was 118.4 s; in data set [3], 119 s; in data set [4] it was 118.6 s; in data set [5] it was 119.6 s. In data set [6], this molecule gave an inhibition in vivo at 20 mg/kg of 46.4%.
Take `O=C(Cc1ccccc1)NC(CO)CCO` (single isomer, unassigned): the Activity in data set [1] amounted to 3.44 mg.
For the molecule `C[C@@H]1O[C@H](c2ccc(Cl)cc2)OC[C@H]1NC(=O)c1ccccc1`, the Activity in data set [2] amounted to 119.6 s; in data set [3], 118.6 s; in data set [4], 118.7 s; in data set [5], 118.6 s. Besides, in data set [6], testing at 20 mg/kg gave an inhibition in vivo of 47.1%.
Regarding `C[C@@H](O)[C@H](CO)NC(=O)c1ccccc1`, the Activity in data set [1] came out at 3.32 mg.
For the molecule `O=C/C=C/c1ccccc1`, the Activity in data set [1] came out at 3.4 mg.
For `O=C(Cc1ccccc1)NC(CO)CCCO` (single isomer, unassigned), the Activity in data set [1] worked out at 3.53 mg.
For the molecule `C[C@@H]1O[C@@H](c2ccc([N+](=O)[O-])cc2)OC[C@H]1NC(=O)c1ccccc1`, the Activity is on record as 118.4 s in data set [2], 118.9 s in data set [3], 117.2 s in data set [4] and 119.2 s in data set [5]. Besides, the inhibition in vivo at 20 mg/kg in data set [6] came to 57.4%.
On to `C[C@@H]1O[C@@H](c2ccccc2)OC[C@H]1NC(=O)Cc1ccccc1`, for which the Activity in data set [2] came to 118.5 s; in data set [3], 117.9 s; in data set [4], 118.6 s; in data set [5] it was 119 s. In data set [6], this molecule yielded an inhibition in vivo at 20 mg/kg of 40%.
With `O=C(Cc1ccccc1)NC(CO)CO`, the Activity in data set [1] is 3.88 mg.
On to `C[C@@H]1O[C@H](c2ccc(Cl)cc2)OC[C@H]1NC(=O)Cc1ccccc1`, for which the Activity was found to be 118.4 s in data set [2], 119 s in data set [3], 118.6 s in data set [4] and 119.6 s in data set [5]. Moreover, in data set [6], the inhibition in vivo at 20 mg/kg stood at 46.1%.

A word on the inhibition in vivo: it is the share of the control response that was lost under treatment. High values mean a response far below the control, low ones a response near the control.
